High-throughput results deposited in PubChem by several laboratories.
UCH37 DUB inh: blocks the human deubiquitinase UCH37; inhibition, % (no concentration beside the values); Q9Y5K5; hit rate 0.33% among 330,000; purified proteasome/UCH37, Ub-AMC cleavage fluorescence;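 active = mean inhibition over replicate wells above about 20%, limit read from the data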;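 note: 0% = compound-free wells with enzyme and 100% = wells lacking proteasome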
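system = Proteasome-associated human UCH37 deubiquitinase | amount = 0.15 nM proteasome as dispensed | medium = pH 7.4 Tris-HCl (50 mM) with ovalbumin, ATP-MgCl2, DTT | incubation = 30 min preincubation with enzyme, 25 min cleavage at room temperature | detection = AMC fluorescence 355/460 nm | read-out basis = percent inhibition | controls = no-proteasome and no-compound wells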
Yeast superoxide: caloric restriction mimetics inhibiting age-related superoxide in yeast; hit rate 0.18% among 330,000; superoxide response (% of plate mean), % at 10 µM; S. cerevisiae aged cells, superoxide DHE fluorescence; active compounds read low;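 active = superoxide response under a set limit, about three screen SD below normal, cut at about 65% in these data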;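 note: yeast aged for seven days with compound at 30 °C before DHE staining; 100% = average MFI of all compound-treated wells on the plate with controls excluded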
Rev-erbA mod: modulates human Rev-erb alpha binding to DNA; Rev-erbα–FITC-DNA binding, fluorescence polarization, 90 min; activity, % at 10 µM; hit rate 0.79% among 370,000; AID 1259318;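 active = activity above about 14%, limit read from the data; passing the limit was not always enough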;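 note: 0% = DMSO wells with 35 nM protein and 100% = DMSO wells with 750 nM protein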
Target sequence (P20393 whole entry, looked up): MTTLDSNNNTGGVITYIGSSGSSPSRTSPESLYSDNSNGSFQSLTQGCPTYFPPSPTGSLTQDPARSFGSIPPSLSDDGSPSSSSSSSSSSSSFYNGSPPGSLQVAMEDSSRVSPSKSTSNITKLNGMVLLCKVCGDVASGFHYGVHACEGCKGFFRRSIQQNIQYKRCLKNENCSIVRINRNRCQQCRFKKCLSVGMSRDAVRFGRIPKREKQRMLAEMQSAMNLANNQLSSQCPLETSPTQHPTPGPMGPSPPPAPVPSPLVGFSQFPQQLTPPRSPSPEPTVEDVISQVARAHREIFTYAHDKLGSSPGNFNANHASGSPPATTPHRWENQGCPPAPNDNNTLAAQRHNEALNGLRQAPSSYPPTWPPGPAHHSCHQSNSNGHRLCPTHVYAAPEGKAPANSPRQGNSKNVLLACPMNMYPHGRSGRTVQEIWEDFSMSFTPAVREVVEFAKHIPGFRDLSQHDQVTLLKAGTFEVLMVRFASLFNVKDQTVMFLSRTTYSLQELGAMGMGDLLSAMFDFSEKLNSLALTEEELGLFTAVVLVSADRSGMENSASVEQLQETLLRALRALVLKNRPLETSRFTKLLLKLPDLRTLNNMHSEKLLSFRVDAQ
beta cell repl: induces beta-cell replication in MIN6 cells. MIN6 cells proliferation, ATPlite luminescence, 48 h; cells starved in 0.2% serum; 100% = growth in 10% serum. proliferation, % at 10 µM. hit rate 0.29% among 330,000;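 active = compounds whose signal lies at least 3.5 SD above the mean of all wells on their plate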;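 note: 0% = DMSO-treated cells in low-serum medium and 100% = 10% serum control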
Rce1 inh: yeast Ras-converting enzyme inhibition; calls only; AID 2563; yeast membranes, quenched prenylated peptide cleavage fluorescence; hit rate 0.27% among 290,000;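 active = fall in fluorescence gain of 50% or more versus controls, with final raw signal at or below 3038400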;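 note: plate controls were neutral control wells for no effect and wells lacking membranes for full effect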
PG9 binder: PG9 antibody binding by small molecule. inhibition, % at 6.7 µM. TR-FRET gp120-PG9 antibody binding. AID 624416. hit rate 0.43% among 360,000; in the data active = inhibition above about 8.5%
NR1D1 mod conf: confirmation of modulators of human Rev-erb alpha DNA binding; hit rate 61% among 3,000; Rev-erb alpha FITC-DNA binding, fluorescence polarization, 90 min; activation, % at 25 µM; AID 1259319; shares compounds with Rev-erbA mod;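 active = activation at or above a set limit, or at least 3 SD above the negative control mean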;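 note: 0% = 35 nM protein with DMSO and 100% = 750 nM protein high control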
RORg DNA counter: RORgamma DNA-binding activity, dose-response counter-screen. shares compounds with Rev-erbA mod. purified RORgamma protein-FITC-DNA binding, fluorescence polarization. IC50, µM. hit rate 8% among 910;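 active = Compounds whose fitted half-maximal concentration for disrupting protein-DNA binding is below 10 micromolar; the record names Rev-erb in its text, so the target is in doubt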
Active calls of the source: *; i = inactive; · = no result shown. Hits are enriched below; roughly 1.9% of the tested compounds scored in any of these assays.

SMILES	UCH37 DUB inh	Yeast superoxide	Rev-erbA mod	beta cell repl	Rce1 inh	PG9 binder	NR1D1 mod conf	others
O=[N+]([O-])c1cc(Cl)c(O)c(-[n+]2c(-c3ccccc3)cc(-c3ccccc3)cc2-c2ccccc2)c1	8.3	120.2	-1.6	-2.9	i	2.4	·
CC(=O)O[C@H]1C[C@H](O[C@H]2[C@@H](O)C[C@H](O[C@H]3[C@@H](O)C[C@H](O[C@H]4CC[C@@]5(C)C(CCC6C5C[C@@H](O)[C@]5(C)[C@@H](C7=CC(=O)OC7)CC[C@]65O)C4)O[C@@H]3C)O[C@@H]2C)O[C@H](C)[C@H]1O[C@@H]1O[C@H](CO)[C@@H](O)[C@H](O)[C@H]1O (stereo not given in full)	·	·	0.0	·	·	·	·
COc1ccc(N=Nc2c(O)[nH]c(=S)[nH]c2=O)cc1	21.2*	100.5	26.7*	-3.2	i	-11.6	18.8*
CC(=O)C1C2c3ccccc3OC1(C)N=c1sc(=Cc3cn(C)nc3C)c(=O)n12 (stereo not given)	3.2	·	·	·	·	·	·
C=C1CC2C(CC[C@]3(C)C(=O)CCC23)[C@@]2(C)C=CC(=O)C=C12 (stereo not given in full)	·	·	-1.2	·	·	·	·
O=C(CCc1ccccc1)N1Cc2cc(N3CCOCC3)ccc2-n2nncc2C1	·	·	-2.0	·	·	1.1	·
O=c1[nH]c(=S)[nH]c(O)c1N=Nc1ccc2c(c1)OCCO2	19.0	109.6	30.4*	-6.0	i	-13.0	25.3*
O1[As]2O[As]3O[As]1O[As](O2)O3	·	·	-8.2	·	·	·	·
Cc1cc2c(C(F)(F)F)cc(=O)oc2c2c1NCCC2	-29.9	101.1	17.3*	-1.1	·	3.1	16.9*
Cc1ccccc1C(=O)NN=Cc1ccc(Sc2ccccn2)o1	1.4	·	·	·	·	·	·
CCCCCn1c(=O)c(C(=O)Nc2ccccc2)c(O)c2ccccc21	-2.9	94.0	21.2*	-4.0	i	-2.6	4.3
C[C@H]1CCCC=C[C@@H]2C[C@H](O)C[C@H]2[C@H](O)C=CC(=O)O1	4.7	·	·	·	·	·	·
O=c1c(C=NCc2cccs2)c(O)n(C2CCCCC2)c(=O)n1C1CCCCC1	-1.0	105.5	63.4*	-6.1	i	0.3	1.6
CCCN(CCC)C(=O)Cc1c(-c2ccc(Cl)cc2)nc2c(Cl)cc(Cl)cn12	3.3	102.5	10.7	-5.2	·	0.0	·
Nc1ccc2ccc3cccc[n+]3c2c1	·	92.6	127.3*	-0.9	i	2.0	105.2*	RORg DNA counter=>40
Cc1cc(N(CCCl)CCCl)ccc1C=NN=C(N)c1cnccn1	5.0	·	·	·	·	·	·
CCCCOC(=O)COc1cc(C)cc2oc(=O)c3c(c12)CCC3	-9.5	101.5	26.1*	6.2	i	-2.0	13.5
O=c1[nH]c(=S)n(Cc2ccc(F)cc2)c(O)c1C=NCc1ccc2c(c1)OCO2	4.5	99.1	25.1*	-1.6	·	0.7	12.2
